99 compounds from ChEMBL document CHEMBL4513216, “Probing the Open Global Health Chemical Diversity Library for Multistage-Active Starting Points for Next-Generation Antimalarials” (ACS Infect Dis, 2020) can be followed below.

Each structure is given as a SMILES string.

The data set in a line: Toxicity liver stage against HepG2, at 10uM. It is filed as cell-based. Set-up: test concentration 10 uM, cell line HepG2-A16-CD81EGFP. The settings on record: human, HepG2-A16-CD81EGFP cells; read-out: INHIBITION
In short, it runs like this:
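Uninfected HepG2-A16-CD81EGFP cells, 3 × 10^3 per well, 1536-well, plated on prespotted compound at 10 μM final, parasite-free screening media added to match infected plates; puromycin 10 μM positive, DMSO 0.5% negative; run in parallel with 48 h PbLuc assay at 37 °C, 5% CO2; viability by CellTiter-Glo luminescence, normalized to controls.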
Turning to `Cc1ccc2c(c1)c(Sc1ccccc1)c(CC(=O)O)n2C`, the cytotoxicity at 10 µM stood at 3.56%.
For the compound `COc1ccc2[nH]cc(C(=O)CNc3nccs3)c2c1`, the cytotoxicity at 10 µM came out at 4.32%.
To `O=C(Nc1nc2c(s1)CN(S(=O)(=O)C1CC1)CC2)c1ccsc1` belongs 24.9%; to `CCN(CC)C(=O)c1nc2c(s1)CCN(C(=O)CCC(=O)OC)CC2`, 12.9%; to `O=C(c1ncn2c(C3CCN(CC4CC4)CC3)ccnc12)N1CCCC1`, -3%.
The value for `Cc1ccc(C(=O)N2CCc3ncnc(C)c3CC2)cn1` was 9.75%.
To `CCc1c(C)nc2n(c1=O)CC(C(=O)Nc1nccs1)CS2` (centres undefined) belongs 1.83%; to `O=C(Cn1cc(C(=O)O)ccc1=O)Nc1ccc(F)cc1Cl`, 0.381%.
Turning to `CCc1oc2ccc(NS(C)(=O)=O)cc2c1C(=O)OC`, the cytotoxicity at 10 µM turned out to be 6.8%.
For `CCn1nc(C)c(NC(=O)C(C)C)c1C`, the cytotoxicity at 10 µM was 1.73%.
In the case of `Cc1cc2nc(SCC(=O)NC(C)C)n(Cc3ccco3)c(O)c-2n1`, the cytotoxicity at 10 µM is 10.5%.
Regarding `COCCCNC(=O)CCn1nc(C)c2ccccc21`, the cytotoxicity at 10 µM came out at 9.87%.
The value for `NC(=O)C1(Cc2ccccc2-c2cncnc2)CCCNC1` (centres undefined) was 3.35%; that for `COc1ccc(-c2cc(C3CCCCCN3S(C)(=O)=O)on2)cc1` (centres undefined) was 0.46%.
Take `CS(=O)(=O)c1cc(Cl)cnc1C1CCN(C(=O)C2CCCO2)CC1` (centres undefined): the cytotoxicity at 10 µM stood at 4.38%.
To `Cc1cc(C(=O)N2CCC(O)(Cn3ccc4ccncc43)CC2)on1` belongs 7.55%; to `O=C(Cn1cnc2cc3c(cc21)OCCCO3)NCCc1ccccc1`, 7.57%; to `CNc1cncc(C2CCN(S(C)(=O)=O)CC2)n1`, 3.54%.
The value for `Cc1ccc(S(=O)(=O)N2CCC(c3n[nH]cc3C(=O)N(C)C)CC2)cc1` was -1.73%.
To `Cc1cnc(N2CCOC(C(=O)NCc3ccccc3)C2)s1` (centres undefined) belongs -2.84%; to `COc1ccc(Br)cc1SCCCS(C)(=O)=O`, 3.85%; to `N#Cc1ccc(S(=O)(=O)Nc2ccc(N3CCOCC3)cn2)cc1`, 0.966%.
Turning to `Cn1cc(-c2noc(C3(C)CCOCC3)n2)cn1`, the cytotoxicity at 10 µM was -5.65%.
The value for `CC(C)Cc1nc(CS(=O)(=O)C(C)C(=O)N2CCOCC2)no1` (centres undefined) was 3.13%.
The value for `CN(CCc1nc(-c2cccc(Cl)c2)no1)CCn1cccn1` was 8.86%; that for `O=C(NC(C1CC1)C1CC1)c1cccc[n+]1[O-]` was 10.8%; that for `CCN(C)c1ccc(CNC(=O)CCn2cc(C)cn2)cc1F` was -9.51%.
For the compound `c1ccc(C2(NCC3CNc4ccnn4C3)CCC2)cc1` (centres undefined), the cytotoxicity at 10 µM is -5.34%.
Take `NC(=O)Nc1cccc(CNC(=O)CCCOCc2ccccc2)c1`: the cytotoxicity at 10 µM is -8.06%.
In the case of `Cc1cc(C2CCCN(C(=O)COc3ccc(F)cc3F)C2)n[nH]1` (centres undefined), the cytotoxicity at 10 µM was found to be 5.93%.
The value for `O=C(CCCn1cccn1)N1CCCC(n2cncn2)C1` (centres undefined) was 6.61%; that for `O=C1CN(C(=O)CSC2CCCc3ccccc32)CCN1` (centres undefined) was -9.45%.
To `COc1ccc(C(CC(=O)O)NC(=O)CCc2cccs2)cc1OC` (centres undefined) belongs -6.33%; to `Cn1cc(C(=O)CC2CCCN2C(=O)c2ccc(Cl)o2)cn1` (centres undefined), -4.57%; to `CC(C)C1CCCN1CC(=O)NCc1ccc(OCC(N)=O)cc1` (centres undefined), 7.01%.
To `CC1CCC(NC(=O)CNC2(c3ccc(F)cc3)CCOCC2)CC1` (centres undefined) belongs 7.79%; to `Cc1cccc2nc(CNC(=O)N3CCC(N4CC=CC4)C3)cn12` (centres undefined), 5.88%.
Take `CC(=O)N(Cc1ncc(C)o1)C1CCN(CCc2ccncc2)C1` (centres undefined): the cytotoxicity at 10 µM was 1.3%.
Consider `CCOC(=O)NC(=O)CSC(C)c1ccccc1F` (centres undefined), for which the cytotoxicity at 10 µM was -15.1%.
On to `Cc1ccc(C(=O)NCc2ccc(N3CCNC(=O)C3)c(F)c2)cc1`, for which the cytotoxicity at 10 µM was -3.31%.
For the compound `CCC(CC)c1cc(CNC(=O)N2CCCN(C(C)=O)CC2)on1`, the cytotoxicity at 10 µM is -7.55%.
To `Cc1noc(CCCC(=O)NC(C)c2nnc3n2CCC3)n1` (centres undefined) belongs 0.259%; to `CCOCCN1CCN(Cc2nnc(C3CC3)o2)CC1`, 1.95%; to `O=C1CCC(=O)N1CCN1CCOC(c2ccsc2)C1` (centres undefined), 7.55%.
The value for `CNS(=O)(=O)c1ccc(CNC(=O)c2cc(C)no2)cc1` was 5.12%; that for `CC(NC(=O)NCCNc1cccc(F)c1C#N)c1cccs1` (centres undefined) was -1.31%.
The value for `OCCOc1cc(F)ccc1NCc1nc(-c2cccs2)no1` was -46.1%.
Regarding `Cc1noc(CCCC(=O)Nc2cc(C(F)(F)F)c[nH]c2=O)n1`, the cytotoxicity at 10 µM is -10.8%.
The value for `COc1ccc(NC2CCN(C3CC3)C2=O)cn1` (centres undefined) was -10%; that for `Cc1nc(CN(CCS(C)(=O)=O)C(C)(C)C)no1` was -1.86%; that for `O=C(NCCC1Cc2ccccc2C1)N1CCCC(O)C1` (centres undefined) was 22.2%.
For the compound `CN(Cc1nnc(C2CCC2)o1)C(C(N)=O)c1cccc(F)c1` (centres undefined), the cytotoxicity at 10 µM is 16.7%.
Take `O=C(NCC1CCCCO1)c1ccc(-c2cccs2)[nH]c1=O` (centres undefined): the cytotoxicity at 10 µM was -7.03%.
To `O=C(O)c1ccc(S(=O)(=O)Nc2cccc(CC(F)(F)F)c2)c(F)c1` belongs -6.19%; to `COc1ccc(CCC(=O)Nc2ccncc2C)cc1`, 16.1%; to `Cc1ncc(-c2ccnc(N3CCCCCC3)n2)c(-c2cccnc2)n1`, 6.21%.
`CC(C)[C@H]1CN(Cc2nccn2C)C[C@@H]1NC(=O)CCS(C)(=O)=O`: the cytotoxicity at 10 µM was -8.85%.
`CCN(CCO)C[C@@H]1CN(c2cc(C(F)(F)F)cc(C)n2)C[C@@H]1CO`: the cytotoxicity at 10 µM was -1.7%.
`Cc1c(C(=O)N2CCC3(CCCNC3=O)C2)sc2nc[nH]c(=O)c12` (centres undefined): the cytotoxicity at 10 µM was -10.7%.
To `COc1ccc2c(c1)OCC(CNC(=O)c1cnc(O)cn1)C2` (centres undefined) belongs -1.09%; to `COC[C@]1(O)CCN(c2cc(C3CC3)ncn2)CC1(C)C`, -1.53%; to `Cc1nn(C)c2nc(N3CCC(C(O)c4nccn4C)CC3)sc12` (centres undefined), 0.79%.
For the compound `CC(C)n1cnnc1Cn1ccc2ncccc2c1=O`, the cytotoxicity at 10 µM stood at 0.86%.
`CC(C)CCN1CCNC(=O)C1CC(=O)NCCc1cc(O)ncn1` (centres undefined): the cytotoxicity at 10 µM was -0.806%.
Consider `Cc1noc(C)c1C1CCCN1C(=O)c1cn2ccsc2n1` (centres undefined), for which the cytotoxicity at 10 µM is 12.3%.
`CC[C@@]1(O)CCN(C(=O)c2ccoc2)C[C@H]1O`: the cytotoxicity at 10 µM amounted to 4.63%.
To `CCC1CN(C(=O)c2cncc(C)c2)CCC(=O)N1Cc1ccccc1` (centres undefined) belongs 9.33%; to `COC(=O)N1CCCCC1C(=O)N1CCN(c2ncccc2C)CC1` (centres undefined), 3.37%; to `Cc1ccc(C)c(OCc2cc(C(=O)N(C)Cc3cnn(C)c3)no2)c1`, -6.12%.
For the compound `CCn1cc(CN2CCC(c3ccncc3)CC2)cc1C#N`, the cytotoxicity at 10 µM was -5.38%.
`CCN(CC)C(=O)[C@@H]1C[C@H](NC(=O)c2cccn2C(C)C)CN1C`: the cytotoxicity at 10 µM was determined as 7.57%.
The value for `CCCOCC1CCN(C(=O)Cn2cccc(OC)c2=O)C1` (centres undefined) was 5.88%; that for `Cc1nc(CN2CCC(Oc3ccc(F)cc3C)(C(=O)O)CC2)co1` was 2.28%.
`Cc1nn(CCO)cc1CN1CCCN(C2CCCC2)CC1`: the cytotoxicity at 10 µM was 0.292%.
The value for `COCCn1cncc1Cn1ncc2ccccc2c1=O` was 1.77%; that for `O=C(N[C@@H]1CCN(Cc2cccc3nonc23)C[C@H]1O)c1cccnc1` was -2.3%.
The value for `Cn1ccc2cc(C(=O)N3CCOCC3)ccc21` was 1.91%.
In the case of `COc1ccc(-n2cccn2)cc1S(=O)(=O)N1C[C@H](C2CC2)[C@@H](N)C1`, the cytotoxicity at 10 µM turned out to be 4.69%.
Turning to `Cc1cc(-c2nnc(SCC(=O)O)n2C(C)c2ccccc2)nn1C` (centres undefined), the cytotoxicity at 10 µM was -1.1%.
As to `CCOC(=O)N1CC(C)=C(C)CN1C(=O)Nc1ccc(Cl)c(Cl)c1`, the cytotoxicity at 10 µM is -0.113%.
Turning to `Cc1ccc(-c2nc(CNC3CCc4ncnn4C3)co2)cc1` (centres undefined), the cytotoxicity at 10 µM is -3.75%.
As for `COc1ccccc1C(=O)Nc1cc(CC(C)C)nn1C`, the cytotoxicity at 10 µM was -12.5%.
To `Cc1cccc(OCCNC(=O)CN2CCCC2Cn2cncn2)c1` (centres undefined) belongs -4.03%; to `Cc1ncncc1C(=O)NCCn1nc2ccccn2c1=O`, -6.89%; to `Cc1nc(CN2CCCN(C(=O)CCc3ccco3)CC2)cs1`, 0.386%.
As to `CCNC(c1ccc(C)cc1)c1cccnc1` (centres undefined), the cytotoxicity at 10 µM was 0.533%.
The value for `COc1ccc(CCNC(=O)NCC(O)c2cccc(F)c2)cc1` (centres undefined) was -6.33%.
To `COc1cccc(COCC(=O)N2CCCC(n3cccn3)C2)c1` (centres undefined) belongs -0.363%; to `CSc1nccn1-c1cccc(C(=O)NCc2nnc(C)n2C)c1`, -9.46%.
To `O=C(CCn1cccn1)N1CCN(CC(F)F)CC1` belongs -5.11%; to `CN(Cc1ncc[nH]1)CC(c1cccs1)N1CCOCC1` (centres undefined), -4.22%.
On to `CC(NC(=O)NCCCOC1CCCCC1)c1nncn1C` (centres undefined), for which the cytotoxicity at 10 µM is -7.47%.
The value for `CC(CC#N)NC(=O)c1cc(Br)c2c(c1)OCCO2` (centres undefined) was 5.56%.
In the case of `O=C(COc1cccc(Br)c1)N1CCOCC1c1ncon1` (centres undefined), the cytotoxicity at 10 µM is -9.36%.
To `CC(Cn1cccn1)NC(=O)NCc1ccc(S(N)(=O)=O)cc1` (centres undefined) belongs 3.63%; to `CN(C)C(=O)c1sc2ncccc2c1C1CNCCO1` (centres undefined), 2.35%; to `CCc1ccc(CN2CCc3ncnc(N4CCOCC4)c3CC2)o1`, -2.05%.
Turning to `CCCn1nccc1NC(=O)CN1CCc2c(nc(C(C)C)n2C)C1`, the cytotoxicity at 10 µM came out at 4.02%.
With `CCc1noc(CN2C[C@@H]3CC[C@H]2CN(C2Cc4ccccc4C2)C3)n1`, the cytotoxicity at 10 µM was -0.268%.
